Here are results for nine compounds from ChEMBL document CHEMBL1132171, “Synthesis and antitumor activity of novel thioester derivatives of leinamycin” (J Med Chem, 1999).

The structures appear in SMILES notation.

System in one data set: not listed separately
As to the kind of experiment: Half-life determined by HPLC ([…]). The format is ADME.
Conditions: not given
In short, it runs like this: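 Stability read by HPLC at 330 nm. Compound at 20 μg/mL in pH 7 phosphate buffer/acetonitrile (4:1), 37 °C, half-life derived.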
Compound `CCOC(=O)CSC(=O)[C@](C)(O)[C@@]12CC/C(C)=C/[C@@H](O)C(=O)/C=C/C=Cc3csc(n3)[C@@H](C)N(C(=O)C1)[S+]2[O-]` (stereo not given in full) showed a half-life of over 24 h.

As to `C/C1=C\[C@@H](O)C(=O)/C=C/C=Cc2csc(n2)[C@@H](C)N2C(=O)C[C@@]([C@@](C)(O)C(=O)SCc3oc(=O)oc3C)(CC1)[S+]2[O-]` (stereo not given in full), the half-life is 16 h.

The compound `CC(=O)O[C@@H]1/C=C(\C)CC[C@]2([C@@](C)(O)C(=O)SCc3oc(=O)oc3C)CC(=O)N([C@H](C)c3nc(cs3)C=C/C=C/C1=O)[S+]2[O-]` (stereo not given in full) had a half-life of 24 h.

`COC1(O[C@@H]2/C=C(\C)CC[C@]3([C@@](C)(O)C(=O)SCc4oc(=O)oc4C)CC(=O)N([C@H](C)c4nc(cs4)/C=C/C=C/C2=O)[S+]3[O-])CCOCC1` (stereo not given in full) had a half-life of 18 h.

In turn, `COCO[C@@H]1/C=C(\C)CC[C@]2([C@@](C)(O)C(=O)SCc3oc(=O)oc3C)CC(=O)N([C@H](C)c3nc(cs3)C=C/C=C/C1=O)[S+]2[O-]` (stereo not given in full) gave a half-life of 24 h.

In turn, `CSC(=O)[C@](C)(O)[C@@]12CC/C(C)=C/[C@@H](O)C(=O)/C=C/C=Cc3csc(n3)[C@@H](C)N(C(=O)C1)[S+]2[O-]` (stereo not given in full) gave a half-life of 18 h.

Take `C/C1=C\[C@@H](O[C@H]2CCCCO2)C(=O)/C=C/C=C/c2csc(n2)[C@@H](C)N2C(=O)C[C@@]([C@@](C)(O)C(=O)SCc3oc(=O)oc3C)(CC1)[S+]2[O-]` (stereo not given in full): the half-life was 30 h.

`C/C1=C\[C@@H](O[C@@H]2CCCCO2)C(=O)/C=C/C=C/c2csc(n2)[C@@H](C)N2C(=O)C[C@@]([C@@](C)(O)C(=O)SCc3oc(=O)oc3C)(CC1)[S+]2[O-]` (stereo not given in full): the half-life was 30 h.

As for `C/C1=C\[C@@H](O)C(=O)/C=C/C=C\c2csc(n2)[C@@H](C)NC(=O)C[C@@]2(CC1)[S+]([O-])SC(=O)[C@]2(C)O` (stereo not given in full) [LEINAMYCIN], the half-life was 6 h.

The next data set concerns HeLa. As to the kind of experiment: In vitro antiproliferative activity against HeLa S3 cells. It counts as functional, cell-based. Conditions: Homo sapiens. Put shortly:
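HeLa S3 cells precultured 24 h in 96-well plates, then exposed to compound for 72 h. Growth inhibition read on day 4 by neutral red dye uptake.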
Regarding `CCOC(=O)CSC(=O)[C@](C)(O)[C@@]12CC/C(C)=C/[C@@H](O)C(=O)/C=C/C=Cc3csc(n3)[C@@H](C)N(C(=O)C1)[S+]2[O-]` (stereo not given in full), the IC50 stood at 1300 nM. That is a single-digit micromolar value.

`C/C1=C\[C@@H](O)C(=O)/C=C/C=Cc2csc(n2)[C@@H](C)N2C(=O)C[C@@]([C@@](C)(O)C(=O)SCc3oc(=O)oc3C)(CC1)[S+]2[O-]` (stereo not given in full) yielded an IC50 of 4.6 nM.

Take `CC(=O)O[C@@H]1/C=C(\C)CC[C@]2([C@@](C)(O)C(=O)SCc3oc(=O)oc3C)CC(=O)N([C@H](C)c3nc(cs3)C=C/C=C/C1=O)[S+]2[O-]` (stereo not given in full): the IC50 was found to be 3.9 nM.

`COC1(O[C@@H]2/C=C(\C)CC[C@]3([C@@](C)(O)C(=O)SCc4oc(=O)oc4C)CC(=O)N([C@H](C)c4nc(cs4)/C=C/C=C/C2=O)[S+]3[O-])CCOCC1` (stereo not given in full) registered an IC50 of 1.4 nM.

`COCO[C@@H]1/C=C(\C)CC[C@]2([C@@](C)(O)C(=O)SCc3oc(=O)oc3C)CC(=O)N([C@H](C)c3nc(cs3)C=C/C=C/C1=O)[S+]2[O-]` (stereo not given in full) displayed an IC50 of 0.17 nM.

`CSC(=O)[C@](C)(O)[C@@]12CC/C(C)=C/[C@@H](O)C(=O)/C=C/C=Cc3csc(n3)[C@@H](C)N(C(=O)C1)[S+]2[O-]` (stereo not given in full) registered an IC50 of 830 nM.

`C/C1=C\[C@@H](O[C@H]2CCCCO2)C(=O)/C=C/C=C/c2csc(n2)[C@@H](C)N2C(=O)C[C@@]([C@@](C)(O)C(=O)SCc3oc(=O)oc3C)(CC1)[S+]2[O-]` (stereo not given in full): the IC50 amounted to 2.4 nM.

Compound `C/C1=C\[C@@H](O[C@@H]2CCCCO2)C(=O)/C=C/C=C/c2csc(n2)[C@@H](C)N2C(=O)C[C@@]([C@@](C)(O)C(=O)SCc3oc(=O)oc3C)(CC1)[S+]2[O-]` (stereo not given in full) yielded an IC50 of 0.67 nM.

A further data set deals with Mus musculus. As to the kind of experiment: Optimal dose for in vivo antitumor activity against sarcoma 180 infected mice. The format is functional.
Conditions: not given
Put shortly: (§1)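 ddY mice given sarcoma 180 cells in the axillary region on day 0. Single iv dose on day 1. Tumor volume expressed as treated/control ratio. Optimal dose reported.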
Consider `CCOC(=O)CSC(=O)[C@](C)(O)[C@@]12CC/C(C)=C/[C@@H](O)C(=O)/C=C/C=Cc3csc(n3)[C@@H](C)N(C(=O)C1)[S+]2[O-]` (stereo not given in full), for which the OD came out at 16 mg/kg.

As for `C/C1=C\[C@@H](O)C(=O)/C=C/C=Cc2csc(n2)[C@@H](C)N2C(=O)C[C@@]([C@@](C)(O)C(=O)SCc3oc(=O)oc3C)(CC1)[S+]2[O-]` (stereo not given in full), the OD turned out to be 2 mg/kg.

`CC(=O)O[C@@H]1/C=C(\C)CC[C@]2([C@@](C)(O)C(=O)SCc3oc(=O)oc3C)CC(=O)N([C@H](C)c3nc(cs3)C=C/C=C/C1=O)[S+]2[O-]` (stereo not given in full) gave an OD of 2 mg/kg.

For the compound `COC1(O[C@@H]2/C=C(\C)CC[C@]3([C@@](C)(O)C(=O)SCc4oc(=O)oc4C)CC(=O)N([C@H](C)c4nc(cs4)/C=C/C=C/C2=O)[S+]3[O-])CCOCC1` (stereo not given in full), the OD is 8 mg/kg.

In turn, `COCO[C@@H]1/C=C(\C)CC[C@]2([C@@](C)(O)C(=O)SCc3oc(=O)oc3C)CC(=O)N([C@H](C)c3nc(cs3)C=C/C=C/C1=O)[S+]2[O-]` (stereo not given in full) returned an OD of 2 mg/kg.

Consider `CSC(=O)[C@](C)(O)[C@@]12CC/C(C)=C/[C@@H](O)C(=O)/C=C/C=Cc3csc(n3)[C@@H](C)N(C(=O)C1)[S+]2[O-]` (stereo not given in full), for which the OD came out at 16 mg/kg.

`C/C1=C\[C@@H](O[C@H]2CCCCO2)C(=O)/C=C/C=C/c2csc(n2)[C@@H](C)N2C(=O)C[C@@]([C@@](C)(O)C(=O)SCc3oc(=O)oc3C)(CC1)[S+]2[O-]` (stereo not given in full): the OD turned out to be 8 mg/kg.

As to `C/C1=C\[C@@H](O[C@@H]2CCCCO2)C(=O)/C=C/C=C/c2csc(n2)[C@@H](C)N2C(=O)C[C@@]([C@@](C)(O)C(=O)SCc3oc(=O)oc3C)(CC1)[S+]2[O-]` (stereo not given in full), the OD was 8 mg/kg.

With `C/C1=C\[C@@H](O)C(=O)/C=C/C=C\c2csc(n2)[C@@H](C)NC(=O)C[C@@]2(CC1)[S+]([O-])SC(=O)[C@]2(C)O` (stereo not given in full) [LEINAMYCIN], the OD came out at 2 mg/kg.

For the next data set, the system named is Mus musculus. As to the kind of experiment: In vivo antitumor activity against sarcoma 180 infected mice was determined as treated versus control of tumor volume. It counts as functional.
Conditions: not given
In short, it runs like this:
as §1
`CCOC(=O)CSC(=O)[C@](C)(O)[C@@]12CC/C(C)=C/[C@@H](O)C(=O)/C=C/C=Cc3csc(n3)[C@@H](C)N(C(=O)C1)[S+]2[O-]` (stereo not given in full) showed a T/C of 0.98.

`C/C1=C\[C@@H](O)C(=O)/C=C/C=Cc2csc(n2)[C@@H](C)N2C(=O)C[C@@]([C@@](C)(O)C(=O)SCc3oc(=O)oc3C)(CC1)[S+]2[O-]` (stereo not given in full) yielded a T/C of 0.67.

In turn, `CC(=O)O[C@@H]1/C=C(\C)CC[C@]2([C@@](C)(O)C(=O)SCc3oc(=O)oc3C)CC(=O)N([C@H](C)c3nc(cs3)C=C/C=C/C1=O)[S+]2[O-]` (stereo not given in full) displayed a T/C of 0.38.

For `COC1(O[C@@H]2/C=C(\C)CC[C@]3([C@@](C)(O)C(=O)SCc4oc(=O)oc4C)CC(=O)N([C@H](C)c4nc(cs4)/C=C/C=C/C2=O)[S+]3[O-])CCOCC1` (stereo not given in full), the T/C is listed as 0.25.

As to `COCO[C@@H]1/C=C(\C)CC[C@]2([C@@](C)(O)C(=O)SCc3oc(=O)oc3C)CC(=O)N([C@H](C)c3nc(cs3)C=C/C=C/C1=O)[S+]2[O-]` (stereo not given in full), the T/C is on record as 0.58.

`CSC(=O)[C@](C)(O)[C@@]12CC/C(C)=C/[C@@H](O)C(=O)/C=C/C=Cc3csc(n3)[C@@H](C)N(C(=O)C1)[S+]2[O-]` (stereo not given in full) displayed a T/C of 0.94.

Compound `C/C1=C\[C@@H](O[C@H]2CCCCO2)C(=O)/C=C/C=C/c2csc(n2)[C@@H](C)N2C(=O)C[C@@]([C@@](C)(O)C(=O)SCc3oc(=O)oc3C)(CC1)[S+]2[O-]` (stereo not given in full) had a T/C of 0.63.

`C/C1=C\[C@@H](O[C@@H]2CCCCO2)C(=O)/C=C/C=C/c2csc(n2)[C@@H](C)N2C(=O)C[C@@]([C@@](C)(O)C(=O)SCc3oc(=O)oc3C)(CC1)[S+]2[O-]` (stereo not given in full) showed a T/C of 0.26.

On to `C/C1=C\[C@@H](O)C(=O)/C=C/C=C\c2csc(n2)[C@@H](C)NC(=O)C[C@@]2(CC1)[S+]([O-])SC(=O)[C@]2(C)O` (stereo not given in full) [LEINAMYCIN], for which the T/C amounted to 0.49.

As a reminder, the half-life is the time in which the quantity being followed falls by half. Lower therefore signals rapid decline. Usually IC50 stands for the point on the concentration scale where inhibition reaches its midpoint. Low readings indicate greater potency, high ones weaker potency.
